From ChEMBL document CHEMBL4373712, “Bioactivatable Pseudotripeptidization of Cyclic Dipeptides To Increase the Affinity toward Oligopeptide Transporter 1 for Enhanced Oral Absorption: An Application to Cyclo(l-Hyp-l-Ser) (JBP485)” (J Med Chem, 2019)

How the values were obtained:
[1] = Half life in pH 6.8 phosphate buffer at 5 mM by HPLC analysis; type: physicochemical
Procedure, shortened: (§1)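 Compound at 5 mM in 0.1 M HCl, pH 4.5 acetate buffer, pH 5.8/6.8/7.2 phosphate buffers, SGF (pH 1.2) and SIF (pH 6.8), prepared per Chinese Pharmacopoeia. Samples taken at 0-20 h and analyzed by HPLC-UV. k = 2.303×slope of log C versus time; t1/2 = 0.693/k.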

[2] = AUC (0 to t) in Sprague-Dawley rat assessed as JBP485 level at 12 mg/kg equiv of JBP485 administered orally by UPLC-MS/MS analysis; type: ADME, organism-based; conditions: in vivo, po
Procedure, shortened: (§2)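 Male SD rats, 200-250 g, fasted 12 h with water, n=6. Oral dose of 12 mg/kg as JBP485 equivalent; dose-effect arms at 12 and 100 mg/kg. JBP485 given iv at 6 mg/kg as the reference. Jugular blood taken at 0.083-10 h. Plasma JBP485 by UPLC-MS/MS. Absolute F = (AUCpo×Div)/(AUCiv×Dpo)×100%, using AUC0-t.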

[3] = Oral bioavailability in Sprague-Dawley rat assessed as JBP485 level at 12 mg/kg equiv of JBP485 by UPLC-MS/MS analysis; type: ADME, organism-based; conditions: in vivo; procedure, shortened: as §2
[4] = Ratio of half-life in pH 7.2 phosphate buffer to half-life in Sprague-Dawley rat plasma; type: ADME
[5] = Apparent permeability across human Caco2 cells at 0.5 mM measured after 5 to 60 mins by UPLC-MS/MS analysis; type: ADME, cell-based; conditions: caco-2, 500 µM
Procedure, shortened: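 Caco-2 cells grown on 0.4 µm transwell inserts; monolayers used only with TEER >300 Ω/cm². Compound at 0.5 mM in apical pH 6.0 HBSS, basolateral pH 7.4 HBSS, 37 °C. Basolateral samples taken at 5, 15, 30, 45 and 60 min. Quantified by UPLC-MS/MS; Papp from steady-state flux, area and initial donor concentration. Three repeats.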

[6] = Terminal half-life in Sprague-Dawley rat assessed as JBP485 level at 12 mg/kg equiv of JBP485 administered orally by UPLC-MS/MS analysis; type: ADME, organism-based; conditions: in vivo, po
Procedure, shortened: (§3)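 Fasted male SD rats (200–250 g), oral 12 mg/kg (prodrugs calculated as JBP485). Jugular blood 0.083–10 h, centrifuged, plasma JBP485 by UPLC-MS/MS; n=6.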

[7] = Half life in 0.1 M HCl at 5 mM by HPLC analysis; type: physicochemical; procedure, shortened: as §1
[8] = Tmax in Sprague-Dawley rat assessed as JBP485 level at 12 mg/kg equiv of JBP485 administered orally by UPLC-MS/MS analysis; type: ADME, organism-based; conditions: in vivo, po; procedure, shortened: as §3
[9] = Half life in pH 7.2 phosphate buffer at 5 mM by HPLC analysis; type: physicochemical; procedure, shortened: as §1
[10] = Half life in pH 5.8 phosphate buffer at 5 mM by HPLC analysis; type: physicochemical; procedure, shortened: as §1
[11] = Half life in Sprague-Dawley rat liver homogenates at 5 mM by HPLC analysis; type: ADME, tissue-based
Procedure, shortened: (§4)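 Jejunum and liver homogenates from male SD rats in pH 7.4 PBS, adjusted to 200 µg/mL protein, and rat plasma. Each incubated with compound at 5 mM at 37 °C.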

[12] = Half life in pH 1.2 simulated gastric fluid at 5 mM by HPLC analysis; type: ADME; procedure, shortened: as §1
[13] = Half life in pH 4.5 acetate buffer at 5 mM by HPLC analysis; type: physicochemical; procedure, shortened: as §1
[14] = Cmax in Sprague-Dawley rat assessed as JBP485 level at 12 mg/kg equiv of JBP485 administered orally by UPLC-MS/MS analysis; type: ADME, organism-based; parameters: dose 12 mg/kg, route oral; conditions: in vivo, po; procedure, shortened: as §2
[15] = Half life in Sprague-Dawley rat plasma at 5 mM by HPLC analysis; type: ADME, cell-free; procedure, shortened: as §4
[16] = Ratio of half-life in pH 7.2 phosphate buffer to half-life in Sprague-Dawley rat liver homogenates; type: ADME, tissue-based; conditions: tissue homogenate
[17] = Half life in Sprague-Dawley rat intestinal homogenates at 5 mM by HPLC analysis; type: ADME, tissue-based, Intestine; procedure, shortened: as §4
[18] = Ratio of half-life in pH 7.2 phosphate buffer to half-life in Sprague-Dawley rat intestinal homogenates; type: ADME, tissue-based; conditions: tissue homogenate
[19] = Half life in pH 6.8 simulated intestinal fluid at 5 mM by HPLC analysis; type: ADME; procedure, shortened: as §1
[20] = substrate: O=C1N[C@@H](CO)C(=O)N2C[C@H](O)C[C@@H]12; assay: (§5) Substrate activity at PEPT1 in human Caco2 cells assessed as Km measured after 10 mins by Eadie-Hofstee plot analysis; type: ADME, cell-based
Procedure, shortened: (§6)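 Caco-2 uptake at 0.2–5 mM compound for 10 min at 37 °C, cells washed ice-cold and lysed, drug quantified by UPLC-MS/MS and normalised to protein. Km from Eadie–Hofstee plot; n=3.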

[21] = substrate: [H][C@@]12C[C@@H](O)CN1C(=O)[C@H](COC(=O)[C@@H](N)C(C)C)NC2=O; assay: as §5; type: ADME, cell-based; procedure, shortened: as §6
[22] = substrate: O=C(O)[C@H](CO)NC(=O)[C@@H]1C[C@@H](O)CN1; assay: as §5; type: ADME, cell-based; procedure, shortened: as §6

| half-life at 5000 µM [1] [h] | AUCt [2] [nM/ml.hr] | F [3] [%] | Ratio [4] | Papp [5] | beta t1/2 [6] [h] | half-life at 5000 µM [7] [h] | Tmax [8] [h] | half-life at 5000 µM [9] [h] | half-life at 5000 µM [10] [h] | half-life at 5000 µM [11] [h] | half-life at 5000 µM [12] [h] | half-life at 5000 µM [13] [h] | Cmax [14] [µM] | half-life at 5000 µM [15] [h] | Ratio [16] | half-life at 5000 µM [17] [h] | Ratio [18] | half-life at 5000 µM [19] [h] | Molecule | other results |
| --- | --- | --- | --- | --- | --- | --- | --- | --- | --- | --- | --- | --- | --- | --- | --- | --- | --- | --- | --- | --- |
| 11.4 | 139.78 | 36 | 3 to 35 | Permeable | 2.51 | > 20 | 0.41 | 11.6 | > 20 | 2.1 | > 20 | > 20 | 98.3 | 6.1 | 3 to 35 | 0.9 | 3 to 35 | 11.1 | CC(C)[C@H](N)C(=O)O[C@@H]1C[C@H]2C(=O)N[C@@H](CO)C(=O)N2C1 |  |
| 2.6 | 28.75 | 7.4 | 3 to 35 |  | 2.23 | > 20 | 1.3 | 1.9 | 14.7 | 0.16 | > 20 | > 20 | 8.95 | 0.32 | 3 to 35 | < 0.083 | 3 to 35 | 2.4 | CC(C)C[C@H](N)C(=O)OC[C@@H]1NC(=O)[C@@H]2C[C@@H](O)CN2C1=O |  |
| 11.6 | 122.65 | 31.6 | 3 to 35 | Permeable | 0.9 | > 20 | 0.9 | 9.6 | > 20 | 4.8 | > 20 | > 20 | 41.8 | 4 | 3 to 35 | 0.8 | 3 to 35 | 10.9 | CCC(C)[C@H](N)C(=O)OC[C@@H]1NC(=O)[C@@H]2C[C@@H](O)CN2C1=O (some centres not stated) |  |
| 2.6 | 33.9 | 8.7 | 3 to 35 |  | 2.38 | > 20 | 1 | 2.3 | 8.2 | 0.16 | > 20 | > 20 | 10.7 | 0.29 | 3 to 35 | < 0.083 | 3 to 35 | 2.8 | N[C@@H](Cc1ccccc1)C(=O)OC[C@@H]1NC(=O)[C@@H]2C[C@@H](O)CN2C1=O |  |
|  |  |  |  |  |  |  |  |  |  |  |  |  |  |  |  |  |  |  | Solute carrier family 15 member 1 (Homo sapiens) (protein) MGMSKSHSFFGYPLSIFFIVVNEFCERFSYYGMRAILILYFTNFISWDDNLSTAIYHTFVALCYLTPILGALIADSWLGKFKTIVSLSIVYTIGQAVTSVSSINDLTDHNHDGTPDSLPVHVVLSLIGLALIALGTGGIKPCVSAFGGDQFEEGQEKQRNRFFSIFYLAINAGSLLSTIITPMLRVQQCGIHSKQACYPLAFGVPAALMAVALIVFVLGSGMYKKFKPQGNIMGKVAKCIGFAIKNRFRHRSKAFPKREHWLDWAKEKYDERLISQIKMVTRVMFLYIPLPMFWALFDQQGSRWTLQATTMSGKIGALEIQPDQMQTVNAILIVIMVPIFDAVLYPLIAKCGFNFTSLKKMAVGMVLASMAFVVAAIVQVEIDKTLPVFPKGNEVQIKVLNIGNNTMNISLPGEMVTLGPMSQTNAFMTFDVNKLTRINISSPGSPVTAVTDDFKQGQRHTLLVWAPNHYQVVKDGLNQKPEKGENGIRFVNTFNELITITMSGKVYANISSYNASTYQFFPSGIKGFTISSTEIPPQCQPNFNTFYLEFGSAYTYIVQRKNDSCPEVKVFEDISANTVNMALQIPQYFLLTCGEVVFSVTGLEFSYSQAPSNMKSVLQAGWLLTVAVGNIIVLIVAGAGQFSKQWAEYILFAALLLVVCVIFAIMARFYTYINPAEIEAQFDEDEKKNRLEKSNPYFMSGANSQKQM | Km [20]: 2530 µM; Km [21]: 860 µM; Km [22]: 650 µM |
